Laboratory results published in ChEMBL document CHEMBL1240390, “Activity of dalbavancin against Bacillus anthracis in vitro and in a mouse inhalation anthrax model” (Antimicrob Agents Chemother, 2010).
≈ marks a conversion by molar mass, not a printed value.

Key:
[1] = tested on: Bacillus anthracis; assay: Antimicrobial activity against Bacillus anthracis str. Ames infected in BALB/c mouse prophylaxis model assessed as mouse survival at 120 mg/kg, ip administered 48 hrs post infection every 72 hrs for 14 days measured after 42 days; type: functional; details: route intraperitoneal
[2] = tested on: Bacillus anthracis; assay: Antimicrobial activity against Bacillus anthracis str. Ames infected in BALB/c mouse prophylaxis model assessed as mouse survival at 120 mg/kg, ip administered 36 hrs post infection every 72 hrs for 14 days measured after 42 days; type: functional; details: route intraperitoneal
[3] = tested on: Bacillus anthracis; assay: Antimicrobial activity against Bacillus anthracis str. Ames infected in BALB/c mouse prophylaxis model assessed as mouse survival at 60 mg/kg, ip administered 48 hrs post infection every 36 hrs for 14 days measured after 42 days; type: functional; details: route intraperitoneal
[4] = tested on: Bacillus anthracis; assay: Antimicrobial activity against Bacillus anthracis str. Ames infected in BALB/c mouse prophylaxis model assessed as mouse survival at 60 mg/kg, ip administered 36 hrs post infection every 36 hrs for 14 days measured after 42 days; type: functional; details: route intraperitoneal
[5] = tested on: Bacillus anthracis; assay: Antimicrobial activity against Bacillus anthracis str. Ames infected in BALB/c mouse assessed as mouse survival at 30 mg/kg, ip bid administered 24 hrs post infection for 14 days measured after 42 days; type: functional; details: route intraperitoneal
[6] = tested on: Bacillus anthracis; assay: Antimicrobial activity against Bacillus anthracis str. Ames infected in BALB/c mouse prophylaxis model assessed as mouse survival at >=30 mg/kg, ip administered 24 hrs post infection every 36 hrs for 14 days measured after 42 days; type: functional
[7] = Ratio of fAUC in ICR mouse at 5 mg/kg, ip to MIC against Bacillus anthracis Ames; type: functional; details: route intraperitoneal
How it was run: (§1)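 Female ICR mice (23 to 27 g) received a single i.p. dose of 5 or 20 mg/kg in 5% glucose. Plasma was taken by cardiac puncture from 0.08 to 144 h, with 3 mice per dose and time point. Total drug was measured by microbiological agar diffusion, and parameters were derived noncompartmentally. Free values assume 1.6% unbound and are divided by the Ames-strain MIC.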

[8] = tested on: Bacillus anthracis; assay: Antimicrobial activity against Bacillus anthracis str. Ames infected in BALB/c mouse prophylaxis model assessed as mouse survival at >=15 mg/kg, ip administered 24 hrs post infection every 36 hrs for 14 days measured after 42 days; type: functional
[9] = tested on: Mus musculus; assay: T>MIC in ICR mouse at 20 mg/kg, ip; type: ADME, organism-based; set-up: dose 20 mg/kg, route intraperitoneal; details: in vivo
[10] = Ratio of fCmax in ICR mouse at 5 mg/kg, ip after 2 hrs to MIC for Bacillus anthracis Ames; type: functional; details: route intraperitoneal; how it was run: as §1
[11] = tested on: Mus musculus; assay: T>MIC in ICR mouse at 5 mg/kg, ip; type: ADME, organism-based; set-up: dose 5 mg/kg, route intraperitoneal; details: in vivo
[12] = AUC (0-infinity) in ICR mouse at 20 mg/kg, iv; type: ADME, organism-based; set-up: time infinity, dose 20 mg/kg, route intravenous; details: plasma
How it was run: (§2)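 Female ICR mice, 23 to 27 g, given single 5 or 20 mg/kg doses i.p. or i.v. (tail vein) in 5% glucose. Plasma was taken by cardiac puncture under halothane at 0.08 to 144 h, with 3 mice per route, dose and time point. Total drug was measured by microbiological agar diffusion assay; parameters came from noncompartmental analysis.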

[13] = AUC (0-infinity) in ICR mouse at 20 mg/kg, ip; type: ADME, organism-based; set-up: time infinity, dose 20 mg/kg, route intraperitoneal; details: plasma; how it was run: as §2
[14] = AUC (0-infinity) in ICR mouse at 5 mg/kg, iv; type: ADME, organism-based; set-up: time infinity, dose 5 mg/kg, route intravenous; details: plasma; how it was run: as §2
[15] = Plasma concentration in ICR mouse at 20 mg/kg, ip after 6 days; type: ADME, organism-based; set-up: dose 20 mg/kg, route intraperitoneal; how it was run: as §2
[16] = AUC (0-infinity) in ICR mouse at 5 mg/kg, ip; type: ADME, organism-based; set-up: dose 5 mg/kg, route intraperitoneal, time infinity; details: plasma; how it was run: as §2
[17] = Half life in ICR mouse at 20 mg/kg, ip; type: ADME, organism-based; set-up: dose 20 mg/kg, route intraperitoneal; details: in vivo; how it was run: as §2
[18] = Cmax in ICR mouse at 20 mg/kg, ip after 2 hrs; type: ADME, organism-based; set-up: dose 20 mg/kg, route intraperitoneal; details: in vivo; how it was run: as §2
[19] = Half life in ICR mouse at 5 mg/kg, ip; type: ADME, organism-based; set-up: dose 5 mg/kg, route intraperitoneal; details: in vivo; how it was run: as §2
[20] = Cmax in ICR mouse at 5 mg/kg, ip after 2 hrs; type: ADME, organism-based; set-up: dose 5 mg/kg, route intraperitoneal; details: in vivo; how it was run: as §2
[21] = tested on: Bacillus anthracis; assay: Antimicrobial activity against Bacillus anthracis str. Ames after 18-24 hrs by broth microdilution method; type: functional
[22] = AUC in patient with skin and soft tissue infections at 1000 mg, iv after 7 days; type: ADME, organism-based; details: human, plasma
[23] = tested on: Bacillus anthracis; assay: Antimicrobial activity against Bacillus anthracis after 18-24 hrs by broth microdilution method; type: functional
[24] = Ratio of fCmax in ICR mouse at 20 mg/kg, ip single dose after 2 hrs to MIC for Bacillus anthracis Ames; type: functional; details: route intraperitoneal; how it was run: as §1
[25] = Ratio of fAUC in ICR mouse at 20 mg/kg, ip to MIC against Bacillus anthracis Ames; type: functional; details: route intraperitoneal; how it was run: as §1
[26] = tested on: Mus musculus; assay: fCmax in ICR mouse at 5 mg/kg, ip after 2 hrs; type: ADME, organism-based; set-up: dose 5 mg/kg, route intraperitoneal; details: in vivo
[27] = tested on: Mus musculus; assay: fCmax in ICR mouse at 20 mg/kg, ip after 2 hrs; type: ADME, organism-based; set-up: dose 20 mg/kg, route intraperitoneal; details: in vivo
[28] = tested on: Mus musculus; assay: fAUC in ICR mouse at 5 mg/kg, ip; type: ADME, organism-based; set-up: dose 5 mg/kg, route intraperitoneal; details: in vivo
[29] = tested on: Mus musculus; assay: fAUC in ICR mouse at 20 mg/kg, ip; type: ADME, organism-based; set-up: dose 20 mg/kg, route intraperitoneal; details: in vivo

`CN[C@H]1C(=O)N[C@@H]2Cc3ccc(cc3)Oc3cc4cc(c3O[C@@H]3O[C@H](C(=O)O)[C@@H](O)[C@H](O)[C@H]3NC(=O)CCCCCCCCC(C)C)Oc3ccc(cc3Cl)[C@@H](O)[C@@H]3NC(=O)[C@H](NC(=O)[C@@H]4NC(=O)[C@@H](NC2=O)c2cc(cc(O)c2Cl)Oc2cc1ccc2O)c1ccc(O)c(c1)-c1c(O[C@H]2O[C@H](CO)[C@@H](O)[C@H](O)[C@@H]2O)cc(O)cc1[C@@H](C(=O)NCCCN(C)C)NC3=O` [DALBAVANCIN] gave an Activity [1] of 70%, an Activity [2] of 70% and an Activity [3] of 70%. It also gave an Activity [4] of 70%, an Activity [5] of 100% and an Activity [6] of 80%. The Ratio [7] was 46.7, the Activity [8] was 80% and the “T>MIC” value [9] was 38 h. For the same compound, the Ratio [10] was 4, the “T>MIC” value [11] was 17.8 h and the AUC(0-inf) [12] was 1070 µg·h/mL. The AUC(0-inf) [13] was 848 µg·h/mL, the AUC(0-inf) [14] was 200 µg·h/mL and the concentration at 144 h [15] was ≥ 400 ng/mL. It also gave an AUC(0-inf) [16] of 176 µg·h/mL, a half-life [17] of 53.4 h and a Cmax [18] of 71300 ng/mL. For the same compound, the half-life [19] was 53.4 h, the Cmax [20] was 15200 ng/mL and the MIC [21] was 0.06 µg/mL (≈ 0.033 µM). It also gave an AUC at 168 h [22] of 756 µg·h/mL, an MIC50 [23] of 0.06 µg/mL (≈ 0.033 µM) and an MIC90 [23] of 0.25 µg/mL (≈ 0.138 µM). It also gave a Ratio [24] of 19, a Ratio [25] of 227 and a fCmax [26] of 0.24 mg/L. The fCmax [27] was 1.14 mg/L, the fAUC [28] was 2.8 µg·h/mL and the fAUC [29] was 13.6 µg·h/mL.

Work on `CN[C@H](CC(C)C)C(=O)N[C@H]1C(=O)N[C@@H](CC(N)=O)C(=O)N[C@H]2C(=O)N[C@H]3C(=O)N[C@H](C(=O)N[C@H](C(=O)O)c4cc(O)cc(O)c4-c4cc3ccc4O)[C@H](O)c3ccc(c(Cl)c3)Oc3cc2cc(c3O[C@@H]2O[C@H](CO)[C@@H](O)[C@H](O)[C@H]2O[C@H]2C[C@](C)(N)[C@H](O)[C@H](C)O2)Oc2ccc(cc2Cl)[C@H]1O` [VANCOMYCIN] yielded an MIC [23] of 2 µg/mL (≈ 1.38 µM).
